Data as given in PMC3887510 (Journal of the American Chemical Society, 2013).
Entries after “also recorded” stand apart in the source; their conditions may differ.

Experiments:
AgrC-III [1] = molecular target: T1, AgrC-III (Staphylococcus aureus, UniProt O33590); conditions: read-out: AgrC-III antagonism IC50 value (CI); S. aureus AH1747 group-III P3-gfp reporter; CI = 95% confidence interval; cited from earlier work
[2] = test system: chimeric AgrC-III-IV receptor; assay: AgrC-III agonism assay; type: cell-based, Staphylococcus aureus; conditions: S. aureus RN9532 reporter strain
How it was run: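 Uses an agr-null group-I strain carrying a P3-blaZ reporter plasmid. The chimeric receptor joins the group-III AgrC N-terminal sensor domain to the group-IV AgrC C-terminal histidine kinase domain, followed by the agrA coding sequence. Test peptides were serially diluted from stock to give dose-response data. β-lactamase activity was the read-out (modified literature assay), and EC50 was calculated from the curves.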

[3] = test system: constitutively active AgrC-I receptor mutant; conditions: cited from earlier work
AgrC-III [4] = molecular target: T1, AgrC-III; assay: AgrC-III antagonism assay; type: cell-based; conditions: ratio of IC50 values vs AIP-III D4A
AgrC-III [5] = molecular target: T1, AgrC-III; conditions: cited from earlier work

Substance | IC50 (AgrC-III [1]) [nM] | AgrC-III agonistic activity in words [2] | mode of action on constitutively active AgrC-I receptor mutant [3] | AgrC-III agonism EC50 value relative to AIP-III ([2]; Figure S-2) | fold weaker / reduced AgrC-III inhibitory activity relative to AIP-III D4A (AgrC-III [4]) [fold] | fold less active as AgrC-III inhibitor relative to AIP-I D5A (AgrC-III [5]) [fold]
G-V-N-A-(C-S-S-L-F) [AIP-II] | 0.532 | inactivity | inverse agonist |  |  | 
I-N-(C-A-F-L-L) [AIP-III D4A] | 0.0506 |  |  |  |  | 
I-N-(C-D-F-L-L) [AIP-III] |  |  | neutral antagonists |  |  | 
I-N-(C-D-F-L-dL) [AIP-III D-L7] |  | agonistic activity; also recorded: able to activate AgrC-III (with analogous activity as AIP-III |  | comparable to AIP-III |  | 
Y-S-T-(C-D-F-I-M) [AIP-I] | 0.522 | inactivity |  |  | 10 | 10
Y-S-T-(C-Y-F-I-M) [AIP-IV] | 0.46 | inactivity | neutral antagonists |  |  | 
